High-throughput results (PubChem)
MC4R antagonist: antagonists of human melanocortin 4 receptor (MC4R) | P32245 | inhibition, % at 6.5 µM | actives 0.48% (n = 360,000) | MC4R-expressing cells, MTII-stimulated cAMP, LANCE TR-FRET;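 active = inhibition above its plate's cutoff, the mean of tested wells on that plate plus 3 SD, cut at about 29% in these data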;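 note: 0% = Melanotan II alone and 100% = Melanotan II plus saturating MCL0020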
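Material: human MC4R-expressing U2OS cells. Probe or stimulus: Melanotan II challenge. Dosing: 6.5 µM single dose. Times: 30-min compound, 1-h challenge, 1-h detection, room temperature. Technique: TR-FRET with Eu-cAMP and labeled anti-cAMP, 671 nm. Replication: singlicate.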
AI-2 QS modul: modulators of Vibrio harveyi AI-2 quorum sensing system; Vibrio harveyi JMH597 AI-2 luminescence/OD600 ratio, 9 h; stronger effect = lower value; strain lacks LuxN and CqsS sensors; 0 = neutral-control median; actives 0.4% (n = 300,000); AID 2094; activity change, % at 7.5 µM; in the data active = activity change below about -75%, passing the limit was not always enough;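 note: luminescence divided by OD600 gain over 9 h not by final OD600 alone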
NTR1 ag: agonists of human neurotensin receptor NTR1. NTR1-U2OS beta-arrestin-GFP spot imaging, agonist mode. actives 0.17% (n = 330,000). activation, % at 20 µM;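 active = activation at or above 40% of the spot to cytoplasm intensity ratio, with at least 20 cells analyzed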;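 note: 0% = DMSO without peptide and 100% = 100 nM NTR1 peptide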
Target sequence (P30989 whole entry, looked up): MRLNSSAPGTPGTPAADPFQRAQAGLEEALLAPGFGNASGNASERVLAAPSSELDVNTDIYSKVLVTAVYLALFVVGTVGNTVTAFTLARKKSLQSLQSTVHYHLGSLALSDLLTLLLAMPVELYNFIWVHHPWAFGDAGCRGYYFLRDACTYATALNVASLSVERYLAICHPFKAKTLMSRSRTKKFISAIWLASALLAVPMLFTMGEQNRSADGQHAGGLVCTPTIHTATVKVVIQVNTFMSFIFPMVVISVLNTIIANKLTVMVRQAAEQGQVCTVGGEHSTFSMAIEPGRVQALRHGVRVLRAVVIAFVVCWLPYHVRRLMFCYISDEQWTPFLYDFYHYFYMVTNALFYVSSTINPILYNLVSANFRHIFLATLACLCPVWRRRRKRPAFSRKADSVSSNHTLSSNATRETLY
MC4R ag barr: agonists of human melanocortin 4 receptor (MC4R) beta-arrestin; U2OS MC4R beta-arrestin complementation, luminescence; percent of melanotan II response, DMSO zero; P32245; activation, % at 8.9 µM; actives 0.98% (n = 360,000);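 active = activation above a per-plate cutoff, the mean activation of sample wells on that plate plus 3 SD, cut at about 8% in these data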
cAMP nonselect: U2OS forskolin cAMP inhibition counter-screen | parental U2OS, LANCE TR-FRET | actives 26% (n = 1,600) | inhibition, % at 6.5 µM | shares compounds with MC4R antagonist | AID 602193;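 active = mean inhibition over triplicates above the low-control well mean plus 3 SD, set per campaign, cut at about 13% in these data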;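 note: signal is single emission at 671 nm which falls as cellular cAMP rises; 0% = forskolin-stimulated wells and 100% = buffer without forskolin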
MC4R cAMP antag: human MC4R cAMP antagonism confirmation | shares compounds with MC4R antagonist | MC4R-expressing cells, MTII-stimulated cAMP, TR-FRET | inhibition, % at 6.5 µM | actives 27% (n = 1,600) | AID 602195; in the data active = inhibition above about 29%;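 note: 0% = agonist stimulated wells alone and 100% = agonist stimulated wells plus saturating reference antagonist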
The depositor's hits bear a star; · = no result given. Most compounds without a hit are left out; they make up all but 1.8% or so of the library.

SMILES	MC4R antagonist	AI-2 QS modul	NTR1 ag	MC4R ag barr	cAMP nonselect	MC4R cAMP antag
CCOP(=O)(OCC)C(NC(=O)Nc1cccc(Cl)c1)c1ccccc1 (stereo not given)	30*	1	-2	1	-1	16
Cc1cc(C)c(/C=N/n2c(C)cc(C)c(C#N)c2=O)c(C)c1	29*	23	2	0	-1	-8
O=C1CC(NS(=O)(=O)c2ccc([N+](=O)[O-])cc2)CN1c1ccc(Cl)cc1 (stereo not given)	13	35	2	4	·	·
CCCCc1ccc(NC(=O)CSc2nnc(CNC(=O)c3ccco3)o2)cc1	9	4	0	-1	·	·
COc1cccc(C(C)NC(=O)Cc2cccs2)c1 (stereo not given)	21	21	0	2	·	·
N#Cc1nc(-c2cccs2)oc1NCc1ccco1	8	-58	-2	5	·	·
O=C1C=CC(=O)N1CCCCCCCCCCN1C(=O)C=CC1=O	78*	·	·	-4	20*	49*
O=c1c(=Nc2ccccc2O)c(=O)c2ccccc12	34*	23	0	-2	4	-1
CN1CCN(C(=O)c2cc(S(=O)(=O)Nc3ccccc3F)c(Cl)cc2Cl)CC1	35*	15	-1	2	1	3
O=C(CNC(=O)C12CC3CC(CC(C3)C1)C2)NCc1ccccc1	3	12	1	0	·	·
CCn1c(CNS(=O)(=O)c2ccc(Br)cc2)n[nH]c1=S	17	-2	2	-4	·	·
CC(Nc1ccc(Br)cc1)C(=O)Nc1cccc(S(=O)(=O)N2CCOCC2)c1 (stereo not given)	3	·	0	-5	·	·
CN(CC(=O)Nc1ccccc1Cl)C(=O)COC(=O)c1ccc([N+](=O)[O-])s1	1	·	1	-2	·	·
CCOC(=O)c1ccc(NC(=O)NCc2ccccc2OC)cc1	30*	35	-1	-1	2	4
CC(=O)O[C@H]1CC[C@@]2(C)C(CCC3C2CC[C@]2(C)OC(=O)CCC32)C1 (stereo not given in full)	-4	16	1	-1	·	·
COc1cc(C2/C(=C(\O)c3ccc4c(c3)CC(C)O4)C(=O)C(=O)N2CCN2CCOCC2)cc(OC)c1OC (stereo not given)	0	19	0	0	·	·
CCN(C(=O)COC(=O)CNC(=O)c1cccs1)c1c(N)n(Cc2ccccc2)c(=O)[nH]c1=O	4	·	·	-1	·	·
Cc1ccccc1NC(=O)Cc1nc(COC(=O)c2cc([N+](=O)[O-])ccc2N)cs1	9	3	4	0	·	·
O=C(COC(=O)[C@H](Cc1ccccc1)NC(=O)c1cccs1)NC1CCCCC1	37*	20	3	-2	8	10
O=C(NC(=Nc1nc2ccccc2o1)NC(=O)c1ccccc1)c1ccccc1	2	10	2	-3	·	·
COc1ccc(C(=O)NC(=S)Nc2ccc(Cl)c(C(=O)O)c2)cc1	30*	7	-1	0	-5	-18
Cc1ccc(S(=O)(=O)N2CCC(C(=O)OC3CCOC3=O)CC2)cc1C (stereo not given)	40*	33	8	-4	19*	41*
COC(=O)c1sc(N)c(C(=O)OC)c1COC(=O)CNS(=O)(=O)c1ccc(C)c(C)c1	32*	13	1	1	8	19
COc1cccc(C(=O)Nc2ccc(NC(=O)c3ccco3)c(Cl)c2)c1	-5	-3	1	-1	·	·
Cc1ccc(S(=O)(=O)N2CCOCC2)cc1NC(=O)COC(=O)/C=C/c1ccco1	-3	·	-1	1	·	·
SMILES	MC4R antagonist	AI-2 QS modul	NTR1 ag	MC4R ag barr	cAMP nonselect	MC4R cAMP antag
Nc1c(C(=O)Nc2ccc3c(c2)OCCO3)nnn1CCc1ccccc1	-13	14	6	0	·	·
NC(=S)Nc1cccc(F)c1	29*	8	2	1	-3	-4
Cc1onc(-c2ccccc2)c1C(=O)NCc1ccc2c(c1)OCO2	18	18	0	0	·	·
Cc1ccccc1C(=O)N1CCC(C(=O)Nc2ccccc2N2CCCC2)CC1	-6	21	0	-3	·	·
COC(=O)c1ccc2c(=O)[nH]c(CCl)nc2c1	30*	7	0	-1	5	7
O=C(/C(=C/O)N=Nc1ccccc1)c1ccc(Cl)cc1	34*	25	8	2	6	9
COc1ccccc1C(=O)Nc1ccc(NC(=O)C2CCCCC2)nc1	31*	6	0	1	3	13
CN(C)c1ccnc(Nc2ccc(O)cc2)c1C#N	29*	31	0	1	-1	3
CCc1cc2c(-c3ccccc3)cc(=O)oc2cc1OCC(C)=O	21	-6	8	3	·	·
CCOC(=O)C1CCN(c2ccccc2CN2CCN(c3ccccc3OCC)CC2)CC1	9	13	5	1	·	·
CCOc1ccc(N(CC(=O)N/N=C/c2cccnc2)S(C)(=O)=O)cc1	31*	22	0	1	-1	1
CN(c1ccc(OCC(=O)NC2CCC(O)CC2)cc1)S(=O)(=O)c1ccc(Cl)cc1 (stereo not given)	14	·	0	-1	·	·
CNc1nc(Nc2ccc([N+](=O)[O-])cc2)nc(OCC(F)(F)F)n1	15	3	2	1	·	·
O/N=C/c1cccc[n+]1CCCCCC[n+]1ccccc1/C=N/O	-3	17	2	-1	·	·
Cc1noc(C(=O)Nc2cccc(O)c2)c1Cl	29*	-10	2	1	4	-3
COC(=O)COc1ccc2cc(-c3ccc(OC)cc3)c(=O)oc2c1	39*	9	2	0	26*	42*
O=C(Nc1ccc(NC(=O)c2cccs2)c(Cl)c1)c1ccco1	-7	27	-1	-1	·	·
O=C(CCCc1nc2ccccc2s1)Nc1ccccc1	-1	-1	2	-3	·	·
Cc1ccccc1CS(=O)(=O)c1nnc([C@H](CC(C)C)NC(=O)OC(C)(C)C)o1	33*	16	20	-1	11	20
CCOC(=O)N1CCN(C(=O)c2cc3c(-c4cccc(OC)c4)nn(C)c3s2)CC1	30*	10	3	0	5	15
Cc1cc(C(=O)NC(C)CCc2ccccc2)ccc1[N+](=O)[O-] (stereo not given)	-2	12	0	-1	·	·
Cc1cccc(NC(=O)c2cccc(NC(=O)c3ccco3)c2)c1	1	·	·	1	·	·
COc1ccccc1NC(=O)C(C)OC(=O)c1cccc(-n2cnnn2)c1 (stereo not given)	8	13	0	-1	·	·
C=CCN(C(=O)CCc1ccccc1OC)c1nc(-c2ccc(S(C)(=O)=O)cc2)cs1	31*	14	2	1	0	-3
C=CC[C@@H](CC(=O)N(CCO)Cc1ccccc1)C(=O)NC[C@H](OC(=O)[C@@H](CC=C)Cc1ccc(F)cc1)c1ccccc1	35*	·	19	2	0	0
Cc1ccccc1NC(=S)N(CCN1CCCCC1)Cc1ccco1	31*	19	0	3	1	-6
CN(C(=O)C1CC1)C1CCS(=O)(=O)C1 (stereo not given)	-10	25	0	-2	·	·
Cc1noc(C)c1C(=O)OCC(=O)Nc1cccc(S(N)(=O)=O)c1	-1	-16	0	0	·	·
